Measurements of several laboratories.
Compare with care: the assays were run in different laboratories.
Target: Bone morphogenetic protein receptor type-2 (BMPR2, Homo sapiens, UniProt Q13873)
Residues used in one study (Q13873 27-1038): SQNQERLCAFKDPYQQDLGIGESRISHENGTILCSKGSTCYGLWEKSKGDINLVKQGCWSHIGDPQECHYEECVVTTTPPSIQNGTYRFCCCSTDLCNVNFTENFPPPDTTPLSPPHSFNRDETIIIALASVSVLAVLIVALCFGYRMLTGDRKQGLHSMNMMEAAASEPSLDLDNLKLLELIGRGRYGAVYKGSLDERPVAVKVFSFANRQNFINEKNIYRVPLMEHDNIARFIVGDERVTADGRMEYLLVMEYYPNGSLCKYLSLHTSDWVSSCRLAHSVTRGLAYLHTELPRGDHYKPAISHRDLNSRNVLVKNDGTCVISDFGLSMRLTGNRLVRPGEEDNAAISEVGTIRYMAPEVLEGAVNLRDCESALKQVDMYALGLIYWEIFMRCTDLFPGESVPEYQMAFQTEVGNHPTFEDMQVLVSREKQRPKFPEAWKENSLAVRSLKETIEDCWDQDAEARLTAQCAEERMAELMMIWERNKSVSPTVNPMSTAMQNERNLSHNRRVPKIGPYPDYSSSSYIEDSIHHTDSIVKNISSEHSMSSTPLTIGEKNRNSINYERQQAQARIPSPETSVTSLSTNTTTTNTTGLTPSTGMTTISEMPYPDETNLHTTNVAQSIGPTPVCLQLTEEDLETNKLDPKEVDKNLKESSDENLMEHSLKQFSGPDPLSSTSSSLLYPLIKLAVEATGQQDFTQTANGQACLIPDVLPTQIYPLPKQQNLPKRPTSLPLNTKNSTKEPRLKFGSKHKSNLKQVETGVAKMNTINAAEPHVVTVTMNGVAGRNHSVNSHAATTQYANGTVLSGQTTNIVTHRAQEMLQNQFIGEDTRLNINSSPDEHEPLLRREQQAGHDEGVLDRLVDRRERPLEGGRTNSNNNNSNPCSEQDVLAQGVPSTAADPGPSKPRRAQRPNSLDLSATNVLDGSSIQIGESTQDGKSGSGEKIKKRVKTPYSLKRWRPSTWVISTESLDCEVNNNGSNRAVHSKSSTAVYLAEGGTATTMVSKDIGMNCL

Compound | test | conditions | quantity | value
COc1cc(Cl)c(C(=O)N[C@@H](CN[C@H]2CC[C@@H](N)CC2)Cc2ccc(C#N)cc2)cc1-c1ccc(CN[C@H](C)c2ccc(C)cc2)o1 | enzyme activity, inhibitor | 1 µM | remaining activity | 99%
Cn1c2c(c3ccc(Cl)c(Cl)c31)C(C#N)C(C)(C)NC2=O (stereo not shown) | thermal stability, DSF | 10 µM | ΔTm | 1.4 °C
C[C@@]1(Cc2ccc(C#N)cc2)C(=O)N(c2cc(Cl)cc(Cl)c2)c2ncc(C(=O)NC3(c4nc(C5CCC5)no4)CC3)n21 | cell-free assay, competition with immobilised ligand | 1 µM | remaining binding | 100%
N#CC1c2c([nH]c3c(Cl)c(Cl)ccc23)C(=O)NC12CCCCC2 (racemic) | thermal stability, DSF | 10 µM | ΔTm | 0.7 °C
Cc1nccc(COC(=O)N2C[C@@H]3[C@@H](CNC(=O)c4ccc5[nH]nnc5c4)[C@@H]3C2)n1 | cell-free assay, competition with immobilised ligand | 1 µM | remaining binding | 81%
O=C(CSc1nc2nccnc2c(=O)n1CCc1ccccc1)Nc1nccs1 | enzyme activity, inhibitor | 10 µM | inhibition | 17%
O=C(Nc1cnn(-c2csc(C(=O)NC3COC3)c2)c1)Nc1ccccc1Cl | enzyme activity, inhibitor | 5 µM | remaining activity | 110%
Cn1c2c(c3ccc(Cl)c(Cl)c31)C(C#N)C1(CCNCC1)NC2=O (racemic) | thermal stability, DSF | 10 µM | ΔTm | 0.3 °C
Cc1ccc(C(=O)Nc2ccc(CN3CCN(C)CC3)c(C(F)(F)F)c2)cc1C#Cc1cnc2cccnn12 | cell-free assay | 23.5 nM | remaining signal | 98%
O=C(NCCCC1CCCCC1)c1ccc(CNC(=O)c2cnn(-c3ccccc3)c2C(F)(F)F)cc1 | cell-free assay, competition with immobilised ligand | 0.1 µM | remaining binding | 100%
Cn1cncc1C1=CN(c2ncnc3[nH]cnc23)CCS1 | enzyme activity, inhibitor, radiometric | 50 nM | inhibition | 21.3%
Cn1nc(C(F)(F)F)cc1-c1cnc(N2CCc3cc(S(=O)(=O)Nc4c(F)cc(Cl)cc4F)cc(N4CCCC4=O)c32)nc1 | cell-free assay, competition with immobilised ligand | 1 µM | remaining binding | 77%
Nc1ncnc2occ(-c3ccc(NC(=O)Nc4cc(C(F)(F)F)ccc4F)cc3)c12 | cell-free assay | 20 µM | remaining signal | 60%
